# ChEMBL document CHEMBL1158372, “Design, synthesis, and biological evaluation of novel triazole derivatives as inhibitors of cytochrome P450 14alpha-demethylase” (2009)
# Experiments:
# Format in all cases: functional
# Candida albicans = test: Antifungal activity against Candida albicans ATCC 76615 after 24 hrs by micro-broth dilution method; conditions: ATCC 76615, 24 h
# Outline: (§1)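 NCCLS (M27-A2) broth microdilution in 96-well format. Compounds in DMSO, serially diluted in growth medium, inoculated, incubated at 35 °C, and read at 24 h (C. albicans ATCC76615) or 72 h (Cry. neoformans ATCC32609). MIC80 is the first well with about 80% less growth than the drug-free well. Three independent runs per agent; the mean of replicates is reported.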
# Trichophyton rubrum = test: Antifungal activity against Trichophyton rubrum by micro-broth dilution method
# Outline: (§2)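 Broth microdilution in 96-well plates following the NCCLS method. DMSO solutions of test agents were serially diluted in growth medium, inoculated, and incubated at 35 °C. MIC80 is the first well showing roughly 80% growth reduction versus the drug-free control. C. albicans ATCC76615 and Cry. neoformans ATCC32609 served as quality-control strains. Each test was done three times; the mean of replicates is reported.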
# Cryptococcus neoformans = test: Antifungal activity against Cryptococcus neoformans ATCC 32609 after 72 hrs by micro-broth dilution method; conditions: ATCC 32609, 72 h; outline: as §1
# Aspergillus fumigatus = test: Antifungal activity against Aspergillus fumigatus by micro-broth dilution method; outline: as §2
# Nannizzia gypsea = test: Antifungal activity against Microsporum gypseum by micro-broth dilution method; outline: as §2
# Candida parapsilosis = test: Antifungal activity against Candida parapsilosis by micro-broth dilution method; conditions: Lodderomyces parapsilosis; outline: as §2
# Pichia kudriavzevii = test: Antifungal activity against Candida krusei by micro-broth dilution method; outline: as §2
# Candida tropicalis = test: Antifungal activity against Candida tropicalis by micro-broth dilution method; outline: as §2
SMILES,MIC80 (Candida albicans),MIC80 (Trichophyton rubrum),MIC80 (Cryptococcus neoformans),MIC80 (Aspergillus fumigatus),MIC80 (Nannizzia gypsea),MIC80 (Candida parapsilosis),MIC80 (Pichia kudriavzevii),MIC80 (Candida tropicalis)
C[C@@H](c1ncncc1F)[C@](O)(Cn1cncn1)c1ccc(F)cc1F [VORICONAZOLE],0.0156 µg/mL,0.0625 µg/mL,0.0156 µg/mL,0.25 µg/mL,0.0039 µg/mL,0.0039 µg/mL,0.0625 µg/mL,0.0039 µg/mL
C=CCN(Cc1ccc(C(=O)OCC(C)C)cc1)CC(O)(Cn1cncn1)c1ccc(F)cc1F (stereo not drawn),1 µg/mL,0.0625 µg/mL,1 µg/mL,> 64 µg/mL,0.25 µg/mL,0.25 µg/mL,1 µg/mL,1 µg/mL
C=CCN(Cc1ccc(C(=O)OCCCCC)cc1)CC(O)(Cn1cncn1)c1ccc(F)cc1F (stereo not drawn),1 µg/mL,0.25 µg/mL,1 µg/mL,> 64 µg/mL,1 µg/mL,1 µg/mL,1 µg/mL,1 µg/mL
C=CCN(Cc1ccc(F)cc1)CC(O)(Cn1cncn1)c1ccc(F)cc1F (stereo not drawn),0.0156 µg/mL,1 µg/mL,0.0625 µg/mL,> 64 µg/mL,0.0156 µg/mL,0.0625 µg/mL,0.0625 µg/mL,0.0625 µg/mL
C=CCN(Cc1ccc(Br)cc1)CC(O)(Cn1cncn1)c1ccc(F)cc1F (stereo not drawn),0.0625 µg/mL,0.25 µg/mL,0.25 µg/mL,4 µg/mL,0.0625 µg/mL,0.25 µg/mL,0.0625 µg/mL,0.25 µg/mL
OC(Cn1cncn1)(Cn1cncn1)c1ccc(F)cc1F [FLUCONAZOLE],0.5 µg/mL,4 µg/mL,1 µg/mL,> 64 µg/mL,0.25 µg/mL,1 µg/mL,4 µg/mL,1 µg/mL
C=CCN(Cc1ccc(Cl)cc1)CC(O)(Cn1cncn1)c1ccc(F)cc1F (stereo not drawn),0.25 µg/mL,0.25 µg/mL,0.25 µg/mL,16 µg/mL,0.0625 µg/mL,0.25 µg/mL,0.0625 µg/mL,0.25 µg/mL
C=CCN(Cc1ccccc1F)CC(O)(Cn1cncn1)c1ccc(F)cc1F (stereo not drawn),0.0039 µg/mL,0.25 µg/mL,0.0625 µg/mL,> 64 µg/mL,0.0039 µg/mL,0.0156 µg/mL,0.0156 µg/mL,0.0625 µg/mL
CN(C/C=C/C#CC(C)(C)C)Cc1cccc2ccccc12 [TERBINAFINE],4 µg/mL,0.0625 µg/mL,1 µg/mL,0.0625 µg/mL,4 µg/mL,0.25 µg/mL,16 µg/mL,0.0625 µg/mL
C=CCN(Cc1ccc(C(=O)Oc2ccc([N+](=O)[O-])cc2)cc1)CC(O)(Cn1cncn1)c1ccc(F)cc1F (stereo not drawn),0.25 µg/mL,4 µg/mL,1 µg/mL,> 64 µg/mL,0.25 µg/mL,1 µg/mL,1 µg/mL,1 µg/mL
CCC(C)n1ncn(-c2ccc(N3CCN(c4ccc(OCC5COC(Cn6cncn6)(c6ccc(Cl)cc6Cl)O5)cc4)CC3)cc2)c1=O (stereo not drawn) [ITRACONAZOLE],0.0625 µg/mL,0.125 µg/mL,0.125 µg/mL,0.5 µg/mL,0.0625 µg/mL,0.125 µg/mL,0.5 µg/mL,0.125 µg/mL
C=CCN(Cc1ccc(C(=O)Oc2ccccc2)cc1)CC(O)(Cn1cncn1)c1ccc(F)cc1F (stereo not drawn),1 µg/mL,16 µg/mL,1 µg/mL,> 64 µg/mL,1 µg/mL,1 µg/mL,1 µg/mL,1 µg/mL
C=CCN(Cc1cccc(F)c1)CC(O)(Cn1cncn1)c1ccc(F)cc1F (stereo not drawn),0.0156 µg/mL,0.25 µg/mL,0.0625 µg/mL,> 64 µg/mL,0.0156 µg/mL,0.0625 µg/mL,0.0625 µg/mL,0.0625 µg/mL
C=CCN(Cc1ccccc1C)CC(O)(Cn1cncn1)c1ccc(F)cc1F (stereo not drawn),0.0156 µg/mL,0.0625 µg/mL,0.0625 µg/mL,> 64 µg/mL,0.0039 µg/mL,0.0625 µg/mL,0.0625 µg/mL,0.0625 µg/mL
C=CCN(Cc1ccc(CC)cc1)CC(O)(Cn1cncn1)c1ccc(F)cc1F (stereo not drawn),0.25 µg/mL,1 µg/mL,0.25 µg/mL,> 64 µg/mL,0.0625 µg/mL,1 µg/mL,0.25 µg/mL,0.0156 µg/mL
C=CCN(Cc1ccc(C(=O)OCC)cc1)CC(O)(Cn1cncn1)c1ccc(F)cc1F (stereo not drawn),0.0039 µg/mL,0.25 µg/mL,1 µg/mL,> 64 µg/mL,0.25 µg/mL,1 µg/mL,0.0625 µg/mL,0.25 µg/mL
